The results in this text go back to ChEMBL document CHEMBL1154858, “Synthesis, in vitro antibacterial and antifungal evaluations of new alpha-hydroxyphosphonate and new alpha-acetoxyphosphonate derivatives of tetrazolo [1, 5-a] quinoline” (2010).

Values after ≈ are worked out from the molar mass of the structure shown.

Holding throughout (assay type): functional
In test [1] the test system is Aspergillus niger. The test can be described thus: Antifungal activity against Aspergillus niger NCIM 545 after 24 hrs by cup plate method. The conditions noted are these: NCIM 545, 24 h. A digest of the protocol:
(§1)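 Cup-plate MIC on Mueller Hinton agar plates containing the compound at 0 (control), 1, 2, 3, 5, 10, 15, 20, 30 and 40 (unit unclear), with compounds dissolved in DMF. Plates were read after 24 h and incubated further up to 72 h where needed. MIC is the lowest concentration giving no visible macroscopic growth.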

Test [2] has as its system Bacillus subtilis. Description: Antibacterial activity against Bacillus subtilis NCIM 2250 after 48 hrs by agar cup plate method. A digest of the protocol:
(§2)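 Agar cup plate zone-of-inhibition assay on Mueller Hinton agar, with compounds dissolved in DMF and streptomycin in DMF as the reference. Plates were incubated at 37 ± 0.5 °C for 48 h. Inhibition was scored as the diameter of the growth-free zone around the cup.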

In test [3] the test system is Escherichia coli. Description: Antibacterial activity against Escherichia coli ATCC 25922 after 48 hrs by agar cup plate method. A digest of the protocol:
as §2

Test [4] deals with Bacillus subtilis. Description: Antibacterial activity against Bacillus subtilis NCIM 2250 after 24 hrs by cup plate method. The conditions noted are these: NCIM 2250, 24 h. A digest of the protocol:
as §1

Test [5] concerns Escherichia coli. The test can be described thus: Antibacterial activity against Escherichia coli ATCC 25922 after 24 hrs by cup plate method. The conditions noted are these: ATCC 25922, 24 h. A digest of the protocol: as §1
For test [6], the system named is Candida albicans. The test can be described thus: Antifungal activity against Candida albicans MTCC 277 after 48 hrs by agar cup plate method. A digest of the protocol:
(§3)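 Fungal zone-of-inhibition test in Czapek Dox medium by the agar cup method, with compounds dissolved in DMF and griseofulvin in DMF as the reference. Plates were incubated at 28 ± 0.5 °C for 48 h. Activity was taken as the diameter of the zone of inhibited growth around the cup.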

In test [7] the test system is Aspergillus niger. The test can be described thus: Antifungal activity against Aspergillus niger NCIM 545 after 48 hrs by agar cup plate method. A digest of the protocol:
as §3

Test [8] relates to Candida albicans. Description: Antifungal activity against Candida albicans MTCC 277 after 24 hrs by cup plate method. The conditions noted are these: MTCC 277, 24 h. A digest of the protocol:
as §1

A word on the MIC: it is the least concentration at which growth counts as inhibited. Higher therefore signals a need for much substance.

Regarding `CCOc1ccc2c(c1)cc(C(O)P(=O)(OCC)OCC)c1nnnn12` (configuration not stated), the MIC amounted to 15 µg/mL (≈ 39.4 µM) in test [1], 10 µg/mL (≈ 26.3 µM) in test [4], 15 µg/mL (≈ 39.4 µM) in test [5] and 10 µg/mL (≈ 26.3 µM) in test [8]. Further, the “diameter of the inhibition zone (DIZ)” value in test [2] is recorded as 15.4 mm; in test [3] it was 13.5 mm; in test [6], 13.8 mm; in test [7], 12.8 mm.

In the case of `CCOP(=O)(OCC)C(OC(C)=O)c1cc2ccc(C)cc2n2nnnc12` (configuration not stated), the MIC in test [1] is 10 µg/mL (≈ 25.5 µM); in test [4], 10 µg/mL (≈ 25.5 µM); in test [5], 15 µg/mL (≈ 38.2 µM); in test [8], 10 µg/mL (≈ 25.5 µM). Besides, the “diameter of the inhibition zone (DIZ)” value in test [2] is reported as 14.1 mm; in test [3], 13.2 mm; in test [6], 13.4 mm; in test [7] it was 15.2 mm.

Turning to `CCOP(=O)(OCC)C(OC(C)=O)c1cc2cccc(OC)c2n2nnnc12` (configuration not stated), the MIC in test [1] is 15 µg/mL (≈ 36.7 µM); in test [4] it was 15 µg/mL (≈ 36.7 µM); in test [5], 25 µg/mL (≈ 61.2 µM); in test [8], 15 µg/mL (≈ 36.7 µM). Moreover, the “diameter of the inhibition zone (DIZ)” value in test [2] came out at 11.4 mm; in test [3] it was 13.9 mm; in test [6], 12.1 mm; in test [7], 13.4 mm.

Consider `CCOP(=O)(OCC)C(O)c1cc2cc(OC)ccc2n2nnnc12` (configuration not stated), for which the MIC in test [1] worked out at 15 µg/mL (≈ 40.9 µM); in test [4], 10 µg/mL (≈ 27.3 µM); in test [5], 15 µg/mL (≈ 40.9 µM); in test [8], 10 µg/mL (≈ 27.3 µM). In addition, the “diameter of the inhibition zone (DIZ)” value in test [2] is 12.4 mm; in test [3] it was 13.3 mm; in test [6], 14.1 mm; in test [7], 12.2 mm.

Take `CCOP(=O)(OCC)C(O)c1cc2ccc(OC)cc2n2nnnc12` (configuration not stated): the MIC in test [1] is 10 µg/mL (≈ 27.3 µM); in test [4] it was 10 µg/mL (≈ 27.3 µM); in test [5], 15 µg/mL (≈ 40.9 µM); in test [8], 10 µg/mL (≈ 27.3 µM). For the same molecule, the “diameter of the inhibition zone (DIZ)” value in test [2] worked out at 12 mm; in test [3] it was 13.6 mm; in test [6], 13.4 mm; in test [7], 14.4 mm.

Turning to `CCOP(=O)(OCC)C(OC(C)=O)c1cc2cc(OC)ccc2n2nnnc12` (configuration not stated), the minimum inhibitory concentration (MIC) in test [1], in test [4], in test [5] and in test [8] was 10 µg/mL (≈ 24.5 µM) throughout. For the same molecule, the “diameter of the inhibition zone (DIZ)” value in test [2] came to 13.2 mm; in test [3], 12.4 mm; in test [6], 13.4 mm; in test [7] it was 14.2 mm.

Take `CCOP(=O)(OCC)C(OC(C)=O)c1cc2ccc(OC)cc2n2nnnc12` (configuration not stated): the MIC in test [1] is 25 µg/mL (≈ 61.2 µM); in test [4] it was 10 µg/mL (≈ 24.5 µM); in test [5] it was 15 µg/mL (≈ 36.7 µM); in test [8], 10 µg/mL (≈ 24.5 µM). For the same molecule, the “diameter of the inhibition zone (DIZ)” value in test [2] is 12.5 mm; in test [3] it was 11.1 mm; in test [6], 13.8 mm; in test [7] it was 12.5 mm.

For the molecule `CCOc1ccc2c(c1)cc(C(OC(C)=O)P(=O)(OCC)OCC)c1nnnn12` (configuration not stated), the MIC in test [1], in test [4], in test [5] and in test [8] was 10 µg/mL (≈ 23.7 µM) throughout. Moreover, the “diameter of the inhibition zone (DIZ)” value in test [2] was found to be 12.1 mm; in test [3], 13.8 mm; in test [6], 14.1 mm; in test [7], 14.5 mm.

As to `CCOP(=O)(OCC)C(O)c1cc2cccc(OC)c2n2nnnc12` (configuration not stated), the MIC in test [1] turned out to be 15 µg/mL (≈ 40.9 µM); in test [4] it was 10 µg/mL (≈ 27.3 µM); in test [5], 15 µg/mL (≈ 40.9 µM); in test [8], 15 µg/mL (≈ 40.9 µM). The “diameter of the inhibition zone (DIZ)” value is 12.5 mm in test [2], 13.3 mm in test [3], 13.8 mm in test [6] and 11.5 mm in test [7].

Take `CCOP(=O)(OCC)C(O)c1cc2cccc(C)c2n2nnnc12` (configuration not stated): the MIC in test [1] stood at 15 µg/mL (≈ 42.8 µM); in test [4], 10 µg/mL (≈ 28.5 µM); in test [5], 25 µg/mL (≈ 71.4 µM); in test [8] it was 10 µg/mL (≈ 28.5 µM). The “diameter of the inhibition zone (DIZ)” value in test [2] worked out at 12.3 mm; in test [3], 13.7 mm; in test [6] it was 13 mm; in test [7] it was 13.1 mm.

With `CCOP(=O)(OCC)C(O)c1cc2ccc(C)cc2n2nnnc12` (configuration not stated), the MIC in test [1] was 15 µg/mL (≈ 42.8 µM); in test [4] it was 10 µg/mL (≈ 28.5 µM); in test [5] it was 15 µg/mL (≈ 42.8 µM); in test [8], 10 µg/mL (≈ 28.5 µM). Also, the “diameter of the inhibition zone (DIZ)” value in test [2] came to 13.6 mm; in test [3], 12 mm; in test [6], 13.8 mm; in test [7] it was 13.2 mm.

In the case of `CCOP(=O)(OCC)C(OC(C)=O)c1cc2cc(C)ccc2n2nnnc12` (configuration not stated), the MIC in test [1] is 10 µg/mL (≈ 25.5 µM); in test [4], 10 µg/mL (≈ 25.5 µM); in test [5] it was 15 µg/mL (≈ 38.2 µM); in test [8], 10 µg/mL (≈ 25.5 µM). Moreover, the “diameter of the inhibition zone (DIZ)” value in test [2] turned out to be 12 mm; in test [3] it was 11.4 mm; in test [6] it was 13.1 mm; in test [7] it was 14.1 mm.

As to `CCOP(=O)(OCC)C(OC(C)=O)c1cc2cccc(C)c2n2nnnc12` (configuration not stated), the minimum inhibitory concentration (MIC) in test [1] was 15 µg/mL (≈ 38.2 µM); in test [4] it was 20 µg/mL (≈ 51 µM); in test [5], 10 µg/mL (≈ 25.5 µM); in test [8], 10 µg/mL (≈ 25.5 µM). The “diameter of the inhibition zone (DIZ)” value was 13.1 mm in test [2], 13.4 mm in test [3], 12.2 mm in test [6] and 12.2 mm in test [7].

Take `CCOP(=O)(OCC)C(O)c1cc2ccccc2n2nnnc12` (configuration not stated): the MIC in test [1] turned out to be 15 µg/mL (≈ 44.6 µM); in test [4] it was 10 µg/mL (≈ 29.7 µM); in test [5] it was 20 µg/mL (≈ 59.5 µM); in test [8] it was 10 µg/mL (≈ 29.7 µM). The “diameter of the inhibition zone (DIZ)” value is on record as 12 mm in test [2], 13.4 mm in test [3], 13.6 mm in test [6] and 12.1 mm in test [7].

As for `CCOP(=O)(OCC)C(O)c1cc2cc(C)ccc2n2nnnc12` (configuration not stated), the MIC in test [1], in test [4], in test [5] and in test [8] was 10 µg/mL (≈ 28.5 µM) throughout. Besides, the “diameter of the inhibition zone (DIZ)” value in test [2] came out at 15.2 mm; in test [3], 15 mm; in test [6] it was 13.2 mm; in test [7], 14.2 mm.

As for `CCOP(=O)(OCC)C(O)c1cc2cccc(CC)c2n2nnnc12` (configuration not stated), the MIC amounted to 10 µg/mL (≈ 27.4 µM) in test [1], 10 µg/mL (≈ 27.4 µM) in test [4], 20 µg/mL (≈ 54.9 µM) in test [5] and 10 µg/mL (≈ 27.4 µM) in test [8]. For the same molecule, the “diameter of the inhibition zone (DIZ)” value is 14.5 mm in test [2], 16.2 mm in test [3], 13.4 mm in test [6] and 14.2 mm in test [7].

As for `CCOP(=O)(OCC)C(OC(C)=O)c1cc2cccc(CC)c2n2nnnc12` (configuration not stated), the MIC was 15 µg/mL (≈ 36.9 µM) in test [1], 10 µg/mL (≈ 24.6 µM) in test [4], 10 µg/mL (≈ 24.6 µM) in test [5] and 10 µg/mL (≈ 24.6 µM) in test [8]. In addition, the “diameter of the inhibition zone (DIZ)” value in test [2] is 15.1 mm; in test [3], 14.2 mm; in test [6], 12.1 mm; in test [7], 13.5 mm.

In the case of `CCOP(=O)(OCC)C(OC(C)=O)c1cc2ccccc2n2nnnc12` (configuration not stated), the MIC in test [1] amounted to 20 µg/mL (≈ 52.9 µM); in test [4] it was 15 µg/mL (≈ 39.6 µM); in test [5], 10 µg/mL (≈ 26.4 µM); in test [8], 10 µg/mL (≈ 26.4 µM). Further, the “diameter of the inhibition zone (DIZ)” value in test [2] came to 11.2 mm; in test [3] it was 12.5 mm; in test [6] it was 14.2 mm; in test [7] it was 13.4 mm.

Consider `COC1=CC(=O)C[C@@H](C)[C@]12Oc1c(Cl)c(OC)cc(OC)c1C2=O` [GRISEOFULVIN], for which the MIC in test [1] and in test [8] was 5 µg/mL (≈ 14.2 µM) in each case. Besides, the “diameter of the inhibition zone (DIZ)” value in test [6] stood at 16.4 mm; in test [7], 16.5 mm.

Regarding `CN[C@@H]1[C@H](O[C@H]2[C@H](O[C@H]3[C@H](O)[C@@H](O)[C@H](N=C(N)N)[C@@H](O)[C@@H]3N=C(N)N)O[C@@H](C)[C@]2(O)C=O)O[C@@H](CO)[C@H](O)[C@H]1O` [STREPTOMYCIN], the “diameter of the inhibition zone (DIZ)” value in test [2] is 16.4 mm; in test [3] it was 16.2 mm. Besides, the MIC in test [4] and in test [5] was 5 µg/mL (≈ 8.6 µM) throughout.
